The values below come from publication PMC9075791 (RSC Advances, 2019).

The nature of data set [1]: Cell-free aggregation assay. The format is physicochemical. The settings on record: for Detected CAC: critical aggregation concentration, 1× HBSS, 20 mM HEPES, pH 7.2; for aggregator / non-aggregator in aggregation assay: real time dose responses. In a few lines: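 Assay buffer (1× HBSS, 20 mM HEPES, pH 7.2) was equilibrated in wells of the RWG reader for 1 h. After a 2 min baseline, a compound dilution series (from DMSO stocks, maximum 1‰ final DMSO) was added and wavelength shift was recorded for 1 h. A DMSO range set the background. Responses at a fixed time were plotted against concentration to give the CAC. Each assay was run at least three times.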

In data set [2] the test system is HT-29 cells. The data set can be described thus: DMR agonism assay. Format: cell-based, Human. In a few lines: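 HT-29 cells were grown in McCoy's 5A with 10% FBS at 37 °C/5% CO2. They were seeded on RWG biosensor plates for ~24 h to form a monolayer, washed, and held 1 h in HBSS/20 mM HEPES pH 7.2, or in the same buffer with tween-80 for detergent runs. After a 2 min baseline, test compound was added and DMR was monitored for 1 h. The background-corrected maximal amplitude was used. Two independent runs, each at least in duplicate (n = 4).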

The target in data set [3] is Muscarinic M3 receptor (Homo sapiens, UniProt P20309). The data set can be described thus: DMR desensitization assay, M3. As to conditions: HT-29 cells; active compounds at concentrations above 50 μM. The format is cell-based.
Muscarinic M3 receptor, sequence (P20309 whole entry): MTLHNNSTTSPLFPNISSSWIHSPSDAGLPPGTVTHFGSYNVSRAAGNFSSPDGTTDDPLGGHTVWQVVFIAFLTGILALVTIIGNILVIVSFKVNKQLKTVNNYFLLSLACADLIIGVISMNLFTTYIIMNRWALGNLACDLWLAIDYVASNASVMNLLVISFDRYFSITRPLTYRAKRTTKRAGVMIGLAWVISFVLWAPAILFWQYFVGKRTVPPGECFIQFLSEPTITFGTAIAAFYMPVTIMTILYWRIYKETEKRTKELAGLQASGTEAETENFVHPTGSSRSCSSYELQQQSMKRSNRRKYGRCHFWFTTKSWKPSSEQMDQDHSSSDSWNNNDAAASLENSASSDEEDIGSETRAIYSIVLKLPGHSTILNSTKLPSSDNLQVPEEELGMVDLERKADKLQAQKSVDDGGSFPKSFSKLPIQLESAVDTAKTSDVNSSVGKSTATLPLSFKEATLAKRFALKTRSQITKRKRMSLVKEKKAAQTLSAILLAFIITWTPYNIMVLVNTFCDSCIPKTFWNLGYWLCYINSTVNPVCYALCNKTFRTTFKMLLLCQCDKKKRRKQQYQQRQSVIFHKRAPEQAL
The conditions of data set [4]: cited from earlier work.

Consider `COc1cc(/C=C/C(=O)CC(=O)/C=C/c2ccc(O)c(OC)c2)ccc1O` [Curcumin], for which, in data set [1], the “Detected CAC” value came out at 9.6 µM and the “aggregator / non-aggregator in aggregation assay” value is “aggregator”. In addition, the “DMR response (in words)” value in data set [2] (to its solubility limit) is listed as “barely triggered any cellular mass redistributions”. Also, the “inhibition of the DMR response of acetylcholine against muscarinic M3 receptor” value in data set [3] is reported as “did not inhibit”. In data set [4], the “Literature CAC detected by DLS” value is 17 ([ref. 16]) μM.
Regarding `O=c1c(-c2ccc(O)cc2)coc2cc(O)cc(O)c12` [Genistein], the “Detected CAC” value in data set [1] was 42.8 µM. Moreover, the “Literature CAC detected by DLS” value in data set [4] was <75 ([ref. 12]) μM.
For the molecule `O=c1cc(-c2ccc(O)c(O)c2)oc2cc(O)cc(O)c12` [Luteolin], the “Detected CAC” value in data set [1] worked out at 1.6 µM. The “Literature CAC detected by DLS” value in data set [4] was <50 ([ref. 12]) μM.
In the case of `O=C(O)c1cccnc1` [Nicotinic acid], the “aggregator / non-aggregator in aggregation assay” value in data set [1] is “non-aggregator”.
As to `COc1cc(O)c2c(c1)C(=O)c1cc(C)cc(O)c1C2=O` [Physcion], in data set [1], the “Detected CAC” value is recorded as “Undetected”. In addition, the “Literature CAC detected by DLS” value in data set [4] was 0.32 ([ref. 16]) μM.
`O=c1c(O)c(-c2ccc(O)c(O)c2)oc2cc(O)cc(O)c12` [Quercetin]: the “Detected CAC” value in data set [1] turned out to be 5.7 µM. Further, the DMR response entry in data set [2] (at 100 μM) was “less than 100 pm”. The “inhibition of the DMR response of acetylcholine against muscarinic M3 receptor” value in data set [3] was “false inhibited”.
Turning to `COc1cc(C2Oc3cc([C@H]4Oc5cc(O)cc(O)c5C(=O)[C@@H]4O)ccc3OC2CO)ccc1O` (some centres unmarked) [Silybin], the “Detected CAC” value in data set [1] came out at 25.2 µM. Besides, the “Literature CAC detected by DLS” value in data set [4] is 0.47 ([ref. 16]) μM.
